Assay results from ChEMBL document CHEMBL3286129, “Optimization of peptidomimetic boronates bearing a P3 bicyclic scaffold as proteasome inhibitors” (Eur J Med Chem, 2014).
pKi: −log10 of the molar value. The source made the active and inactive calls. The calls are words filed in the database; no cut-off is given here.

How the values were obtained:
PC-3 = assay: Growth inhibition of human PC3 cells; format: functional
NCI-H460 = assay: Growth inhibition of human NCI-H460 cells; format: functional
MCF7 = assay: Growth inhibition of human MCF7 cells; format: functional
MDA-MB-468 = assay: Growth inhibition of human MDA-MB-468 cells; format: functional
[1] = Cytotoxicity against human leukemia cells assessed as cell growth at 10 uM relative to control; format: functional; details: read-out: Activity
Summary of the method: (§1)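 Single-concentration screen against a panel of human cancer cell lines. Each value is the mean percent growth across the cell lines of that tumour subpanel.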

[2] = Growth inhibition of human HCC2998 cells; format: functional; details: HCC 2998
SK-MEL-5 = assay: Growth inhibition of human SK-MEL-5 cells; format: functional
A549 = assay: Growth inhibition of human A549/ATCC cells; format: functional
SK-MEL-28 = assay: Growth inhibition of human SK-MEL-28 cells; format: functional
NCI-H23 = assay: Growth inhibition of human NCI-H23 cells; format: functional
M14 = assay: Growth inhibition of human M14 cells; format: functional
[3] = Growth inhibition of human LOXIMVI cells; format: functional; details: LOX IMVI
CCRF-CEM = assay: Growth inhibition of human CCRF-CEM cells; format: functional
HL-60(TB) = assay: Growth inhibition of human HL-60(TB) cells; format: functional
[4] = biological target: T1, Proteasome Macropain subunit MB1 (Homo sapiens, UniProt P28074); assay: Inhibition of chymotrypsin-like activity of 20S proteasome in human erythrocytes using Suc-Leu-Leu-Val-Tyr-AMC as substrate by fluorescence assay; details: read-out: Ki
T1 sequence (P28074 whole entry): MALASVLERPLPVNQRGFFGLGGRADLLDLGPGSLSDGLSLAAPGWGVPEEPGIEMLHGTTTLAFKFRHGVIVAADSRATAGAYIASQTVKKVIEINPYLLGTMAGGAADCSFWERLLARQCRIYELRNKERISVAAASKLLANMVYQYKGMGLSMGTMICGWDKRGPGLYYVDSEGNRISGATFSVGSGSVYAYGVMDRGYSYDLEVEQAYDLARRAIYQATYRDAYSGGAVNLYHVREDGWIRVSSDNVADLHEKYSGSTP

NCI-H522 = assay: Growth inhibition of human NCI-H522 cells; format: functional
COLO 205 = assay: Growth inhibition of human COLO205 cells; format: functional
[5] = Growth inhibition of human RXF393 cells; format: functional
[6] = Growth inhibition of human UACC257 cells; format: functional
[7] = Growth inhibition of human SF295 cells; format: functional; details: SF-295
DU-145 = assay: Growth inhibition of human DU145 cells; format: functional
HCT-116 = assay: Growth inhibition of human HCT116 cells; format: functional
RPMI-8226 = assay: Growth inhibition of human RPMI8226 cells; format: functional
HT-29 = assay: Growth inhibition of human HT-29 cells; format: functional
[8] = Cytotoxicity against human renal cancer cells assessed as cell growth at 10 uM relative to control; format: functional; details: Cancer cell lines, read-out: Activity; summary of the method: as §1
NCI-H322M = assay: Growth inhibition of human NCI-H322M cells; format: functional
[9] = Growth inhibition of human HCT15 cells; format: functional
SF-268 = assay: Growth inhibition of human SF268 cells; format: functional
[10] = Growth inhibition of human OVCAR8 cells; format: functional
[11] = Cytotoxicity against human breast cancer cells assessed as cell growth at 10 uM relative to control; format: functional; details: Cancer cell lines, read-out: Activity; summary of the method: as §1
MDA-MB-231 = assay: Growth inhibition of human MDA-MB-231 cells; format: functional
[12] = Growth inhibition of human Hs 578T cells; format: functional
SNB-75 = assay: Growth inhibition of human SNB75 cells; format: functional
[13] = biological target: Proteasome Macropain subunit (Homo sapiens) (UniProt P49721); assay: Inhibition of trypsin-like activity of 20S proteasome in human erythrocytes using Boc-Leu-Arg-Arg-AMC as substrate by fluorescence assay; format: cell-based
Summary of the method: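 Human 20S proteasome 0.0025 mg/mL at 30 °C in 50 mM Tris pH 7.4, 50 mM NaCl, 0.5 mM EDTA, 0.03% SDS, 7.5% DMSO. Varied inhibitor concentrations; AMC release monitored continuously for 10 min, ex 380/em 460 nm. Ki derived from progress-curve IC50 fit.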

[14] = Growth inhibition of human BT549 cells; format: functional
SNB-19 = assay: Growth inhibition of human SNB19 cells; format: functional
786-0 = assay: Growth inhibition of human 786-0 cells; format: functional
[15] = read-out: LC50 (the source's name)

Sequence of Proteasome Macropain subunit (Homo sapiens) (P49721 whole entry): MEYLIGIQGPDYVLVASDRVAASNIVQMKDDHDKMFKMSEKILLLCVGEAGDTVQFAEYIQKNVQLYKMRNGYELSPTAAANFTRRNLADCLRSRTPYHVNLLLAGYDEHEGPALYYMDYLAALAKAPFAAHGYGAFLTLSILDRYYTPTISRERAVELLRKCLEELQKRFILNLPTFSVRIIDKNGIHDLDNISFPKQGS

## CC(C)C[C@H](NC(=O)CCn1ccc2ncccc2c1=O)B(O)O
PC-3
  GI50: 41.4 µM
  TGI: > 100 µM
PC-3; [15]
  CC50: > 100 µM
NCI-H460
  GI50: 36.2 µM
  LC50: > 100 µM
  TGI: > 100 µM
MCF7
  GI50: 3.61 µM
  TGI: > 100 µM
MCF7; [15]
  CC50: > 100 µM
MDA-MB-468
  GI50: 2.04 µM
  TGI: 9.96 µM
MDA-MB-468; [15]
  CC50: > 100 µM
[1]
  growth at 10 µM: 34.8%
[2]
  GI50: 13.6 µM
  LC50: 90.2 µM
  TGI: 35 µM
SK-MEL-5
  GI50: 4.03 µM
  LC50 (concentration killing 50% of cells): > 100 µM
  TGI: 22.1 µM
A549
  GI50: 38 µM
  TGI: > 100 µM
A549; [15]
  CC50: > 100 µM
SK-MEL-28
  GI50: 7.17 µM
  TGI: > 100 µM
SK-MEL-28; [15]
  CC50: > 100 µM
NCI-H23
  GI50: 25.4 µM
  TGI: > 100 µM
NCI-H23; [15]
  CC50: > 100 µM
M14
  GI50: 4.11 µM
  LC50 (concentration killing 50% of cells): 97.9 µM
  TGI: 22.3 µM
[3]
  GI50: 6.37 µM
  TGI: 28.4 µM
[3]; [15]
  CC50: > 100 µM
CCRF-CEM
  GI50: 2.35 µM
  TGI: > 100 µM
CCRF-CEM; [15]
  CC50: > 100 µM
HL-60(TB)
  GI50: 6.88 µM
  TGI: > 100 µM
[4]
  pKi: 7.24
NCI-H522
  GI50: 4.66 µM
  LC50: > 100 µM
  TGI: 21.7 µM
COLO 205
  GI50: 10 µM
  TGI: > 100 µM
COLO 205; [15]
  CC50: > 100 µM
[5]; RXF 393
  GI50: 3.29 µM
  TGI: 14.3 µM
[5]; RXF 393, read-out: LC50 (the source's name)
  CC50: 54.2 µM
[6]; UACC-257
  GI50: 10.1 µM
  TGI: 47 µM
[6]; UACC-257, read-out: LC50 (the source's name)
  CC50: > 100 µM
[7]
  GI50: 8.92 µM
  LC50: > 100 µM
  TGI: 36 µM
DU-145
  GI50: 32.7 µM
  TGI: > 100 µM
DU-145; [15]
  CC50: > 100 µM
HCT-116
  GI50: 3.3 µM
  LC50: 86.2 µM
  TGI: 16.5 µM
RPMI-8226
  GI50: 3.22 µM
  TGI: > 100 µM
RPMI-8226; [15]
  CC50: > 100 µM
HT-29
  GI50: 6.77 µM
  LC50: > 100 µM
  TGI: > 100 µM
[8]
  growth at 10 µM: 76.1%
NCI-H322M
  GI50: > 100 µM
  TGI: > 100 µM
NCI-H322M; [15]
  CC50: > 100 µM
[9]; HCT-15
  GI50: 21.3 µM
  TGI: > 100 µM
[9]; HCT-15, read-out: LC50 (the source's name)
  CC50: > 100 µM
SF-268
  GI50: 14.7 µM
  LC50: > 100 µM
  TGI: > 100 µM
[10]; OVCAR-8
  GI50: 37.5 µM
  TGI: > 100 µM
[10]; OVCAR-8, read-out: LC50 (the source's name)
  CC50: > 100 µM
[11]
  growth at 10 µM: 68%
MDA-MB-231
  GI50: 7.94 µM
  TGI: 32.5 µM
MDA-MB-231; [15]
  CC50: > 100 µM
[12]
  GI50: 15.6 µM
  TGI: > 100 µM
[12]; [15]
  CC50: > 100 µM
SNB-75
  GI50: 13.3 µM
  LC50: > 100 µM
  TGI: 44.9 µM
[13]
  inhibition: inactive
[14]; BT-549
  GI50: 3.49 µM
  TGI: 12.5 µM
[14]; BT-549, read-out: LC50 (the source's name)
  CC50: > 100 µM
SNB-19
  GI50: 41.2 µM
  TGI: > 100 µM
SNB-19; [15]
  CC50: > 100 µM
786-0
  GI50: 7.94 µM
  TGI: > 100 µM
786-0; [15]
  CC50: > 100 µM
